Molecules are shown by their SMILES. Bounds are passed on as bounds.

Consider 29 compounds from ChEMBL document CHEMBL4715732, “4-Phenylureido/thioureido-substituted 2,2-dimethylchroman analogs of cromakalim bearing a bulky 'carbamate' moiety at the 6-position as potent inhibitors of glucose-sensitive insulin secretion” (Eur J Med Chem, 2016).

One test relates to Aorta. The test can be described thus: Myorelaxant activity in aortic rings isolated from Wistar rat assessed as reduction in KCl-induced contractions measured after 60 mins in presence of 80 mM KCl by force-displacement transducer. In kind it is functional, tissue-based. The settings on record: 1 h, in the assay text read “30 mM KCl” for “80 mM KCl”. The gist of the method:
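Endothelium-free rat aorta rings were contracted with 30 mM or 80 mM K+, with 1 or 10 μM glibenclamide present for some 30 mM series. Agent was applied cumulatively. EC50 is the concentration giving 50% relaxation of the KCl-induced contraction, reported as mean ± SEM (n).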

A short description of test [1]: Residual glucose-induced insulin secretion in Wistar rat pancreatic islets at 10 uM incubated for 90 mins in presence of 16.7 mM glucose by radioimmunological assay relative to control. The settings on record: Pancreatic islet, 1.5 h.
A short description of test [2]: Residual glucose-induced insulin secretion in Wistar rat pancreatic islets at 1 uM incubated for 90 mins in presence of 16.7 mM glucose by radioimmunological assay relative to control. The settings on record: Pancreatic islet, 1.5 h.

`COC(=O)Nc1ccc2c(c1)C(NC(=O)Nc1ccc(C#N)cc1)CC(C)(C)O2` (racemic): the half-maximal effective concentration (EC50) in the test with Aorta is above 30 µM. Moreover, the residual insulin secretion at 10 µM in test [1] was determined as 36.9%. For the same compound, the residual insulin secretion at 1 µM in test [2] is 89.7%.
For `CC(C)OC(=O)Nc1ccc2c(c1)C(NC(=O)Nc1ccc(Cl)cc1)CC(C)(C)O2` (racemic), in the test on Aorta, the concentration for a half-maximal effect (EC50) was found to be 46.2 µM. Also, the residual insulin secretion at 10 µM in test [1] is 48.7%. Further, the residual insulin secretion at 1 µM in test [2] amounted to 92.3%.
Take `COC(=O)Nc1ccc2c(c1)C(NC(=O)Nc1ccc(Cl)cc1)CC(C)(C)O2` (racemic): the EC50 with Aorta is above 30 µM. Besides, the residual insulin secretion at 10 µM in test [1] is 53.7%. Moreover, the residual insulin secretion at 1 µM in test [2] turned out to be 92.7%.
As for `CC(C)OC(=O)Nc1ccc2c(c1)C(NC(=O)Nc1cccc(Cl)c1)CC(C)(C)O2` (racemic), in the test with Aorta, the EC50 was 12.6 µM. Moreover, the residual insulin secretion at 10 µM in test [1] came out at 23.7%. The residual insulin secretion at 1 µM in test [2] is 92%.
Consider `CC(C)OC(=O)Nc1ccc2c(c1)C(NC(=S)Nc1ccc(Cl)cc1)CC(C)(C)O2` (racemic), for which the half-maximal effective concentration (EC50) in the test on Aorta stood at 10.4 µM. In test [1], the residual insulin secretion at 10 µM is 14.9%. For the same compound, the residual insulin secretion at 1 µM in test [2] is 81.2%.
As to `CC1(C)Oc2ccc(C#N)cc2C(N2CCCC2=O)C1O` (racemic) [CROMAKALIM], the residual insulin secretion at 10 µM in test [1] is 94.4%. Also, the residual insulin secretion at 1 µM in test [2] worked out at 95.3%.
Take `CCOC(=O)Nc1ccc2c(c1)C(NC(=S)Nc1ccc(Cl)cc1)CC(C)(C)O2` (racemic): the concentration giving a half-maximal response (EC50) with Aorta was 8.9 µM. Further, the residual insulin secretion at 10 µM in test [1] stood at 22%. In addition, in test [2], the residual insulin secretion at 1 µM was determined as 78.4%.
In the case of `CC(C)(C)OC(=O)Nc1ccc2c(c1)C(NC(=O)Nc1ccc(Cl)cc1)CC(C)(C)O2` (racemic), in the test with Aorta, the EC50 was found to be 9.4 µM. Besides, the residual insulin secretion at 10 µM in test [1] came out at 36.4%. Moreover, the residual insulin secretion at 1 µM in test [2] came to 86.1%.
With `CCOC(=O)Nc1ccc2c(c1)C(NC(=O)Nc1cccc(C#N)c1)CC(C)(C)O2` (racemic), in the test on Aorta, the EC50 is 14.2 µM. In test [1], the residual insulin secretion at 10 µM was found to be 5.9%. In addition, in test [2], the residual insulin secretion at 1 µM was determined as 81%.
For `CCOC(=O)Nc1ccc2c(c1)C(NC(=O)Nc1ccc(Cl)cc1)CC(C)(C)O2` (racemic), the concentration for a half-maximal effect (EC50) in the test with Aorta came out at 21.2 µM. The residual insulin secretion at 10 µM in test [1] is 49.9%. Also, in test [2], the residual insulin secretion at 1 µM worked out at 92.1%.
Regarding `CC(C)OC(=O)Nc1ccc2c(c1)C(NC(=O)Nc1ccc(C#N)cc1)CC(C)(C)O2` (racemic), the concentration giving a half-maximal response (EC50) in the test with Aorta stood at 17.7 µM. The residual insulin secretion at 10 µM in test [1] is 14.1%. The residual insulin secretion at 1 µM in test [2] came to 80.7%.
Consider `COC(=O)Nc1ccc2c(c1)C(NC(=S)Nc1ccc(Cl)cc1)CC(C)(C)O2` (racemic), for which the concentration for a half-maximal effect (EC50) in the test with Aorta came to 24.4 µM. For the same compound, the residual insulin secretion at 10 µM in test [1] worked out at 22.8%. In addition, in test [2], the residual insulin secretion at 1 µM was determined as 84.9%.
As to `COC(=O)Nc1ccc2c(c1)C(NC(=O)Nc1cccc(Cl)c1)CC(C)(C)O2` (racemic), the EC50 in the test on Aorta is above 30 µM. Also, in test [1], the residual insulin secretion at 10 µM came out at 35.7%. Further, in test [2], the residual insulin secretion at 1 µM turned out to be 92%.
As to `CCOC(=O)Nc1ccc2c(c1)C(NC(=S)Nc1cccc(Cl)c1)CC(C)(C)O2` (racemic), in the test on Aorta, the 50% effective concentration (EC50) was 22.7 µM. Moreover, in test [1], the residual insulin secretion at 10 µM is 21.5%. The residual insulin secretion at 1 µM in test [2] worked out at 73.7%.
In the case of `CC(C)OC(=O)Nc1ccc2c(c1)C(NC(=S)Nc1cccc(C#N)c1)CC(C)(C)O2` (racemic), in the test with Aorta, the 50% effective concentration (EC50) is 5.6 µM. Also, the residual insulin secretion at 10 µM in test [1] was determined as 14.2%. Further, in test [2], the residual insulin secretion at 1 µM was 79.3%.
Taken in the same sequence, the figures for `COC(=O)Nc1ccc2c(c1)C(NC(=S)Nc1ccc(C#N)cc1)CC(C)(C)O2` (racemic) were above 30 µM, 27.8% and 93.8%.
Regarding `COC(=O)Nc1ccc2c(c1)C(NC(=S)Nc1cccc(C#N)c1)CC(C)(C)O2` (racemic), the EC50 in the test with Aorta was 4.8 µM. Also, the residual insulin secretion at 10 µM in test [1] came to 29.3%. In addition, the residual insulin secretion at 1 µM in test [2] is 85.1%.
For the compound `CCOC(=O)Nc1ccc2c(c1)C(NC(=S)Nc1ccc(C#N)cc1)CC(C)(C)O2` (racemic), the EC50 in the test on Aorta came to 19.4 µM. The residual insulin secretion at 10 µM in test [1] is 10.2%. In test [2], the residual insulin secretion at 1 µM is 80.2%.
For `CC(C)OC(=O)Nc1ccc2c(c1)C(NC(=S)Nc1cccc(Cl)c1)CC(C)(C)O2` (racemic), the concentration giving a half-maximal response (EC50) with Aorta is 11 µM. Moreover, the residual insulin secretion at 10 µM in test [1] was found to be 19.3%. In addition, the residual insulin secretion at 1 µM in test [2] stood at 81.5%.
Regarding `CCOC(=O)Nc1ccc2c(c1)C(NC(=S)Nc1cccc(C#N)c1)CC(C)(C)O2` (racemic), the half-maximal effective concentration (EC50) with Aorta was 12.3 µM. Also, in test [1], the residual insulin secretion at 10 µM was 14.8%. Also, the residual insulin secretion at 1 µM in test [2] turned out to be 77.6%.
For `CC(C)OC(=O)Nc1ccc2c(c1)C(NC(=O)Nc1cccc(C#N)c1)CC(C)(C)O2` (racemic), the EC50 in the test on Aorta was 12.1 µM. In test [1], the residual insulin secretion at 10 µM stood at 12.7%. Also, the residual insulin secretion at 1 µM in test [2] came to 50.5%.
For the compound `COC(=O)Nc1ccc2c(c1)C(NC(=S)Nc1cccc(Cl)c1)CC(C)(C)O2` (racemic), the EC50 with Aorta was 15.4 µM. In addition, the residual insulin secretion at 10 µM in test [1] came out at 26.1%. The residual insulin secretion at 1 µM in test [2] amounted to 84.2%.
Turning to `CC1=Nc2ccc(Cl)cc2S(=O)(=O)N1` [DIAZOXIDE], the residual insulin secretion at 10 µM in test [1] was 80.8%. Besides, the residual insulin secretion at 1 µM in test [2] stood at 91%.
With `CC(C)OC(=O)Nc1ccc2c(c1)C(NC(=S)Nc1ccc(C#N)cc1)CC(C)(C)O2` (stereo not given), the EC50 in the test with Aorta stood at 7.2 µM. Besides, in test [1], the residual insulin secretion at 10 µM came out at 14.8%. Besides, the residual insulin secretion at 1 µM in test [2] came to 86%.
In the case of `CCOC(=O)Nc1ccc2c(c1)C(NC(=O)Nc1cccc(Cl)c1)CC(C)(C)O2` (racemic), the EC50 with Aorta is 13.1 µM. Besides, the residual insulin secretion at 10 µM in test [1] came out at 36.1%. Also, in test [2], the residual insulin secretion at 1 µM came to 82.8%.
Take `CCOC(=O)Nc1ccc2c(c1)C(NC(=O)Nc1ccc(C#N)cc1)CC(C)(C)O2` (racemic): the EC50 in the test with Aorta is above 30 µM. The residual insulin secretion at 10 µM in test [1] was found to be 17.4%. The residual insulin secretion at 1 µM in test [2] turned out to be 79.5%.
In the case of `COC(=O)Nc1ccc2c(c1)C(NC(=O)Nc1cccc(C#N)c1)CC(C)(C)O2` (racemic), the EC50 in the test on Aorta is 16.9 µM. In addition, the residual insulin secretion at 10 µM in test [1] was 9.4%. In addition, the residual insulin secretion at 1 µM in test [2] is 88.3%.
As for `CC(C)(C)OC(=O)Nc1ccc2c(c1)C(NC(=O)Nc1ccc(C#N)cc1)CC(C)(C)O2` (racemic), in the test with Aorta, the EC50 is 6.5 µM. Further, in test [1], the residual insulin secretion at 10 µM came to 5.8%. Moreover, in test [2], the residual insulin secretion at 1 µM was found to be 53.4%.
Consider `CC(C)(C)OC(=O)Nc1ccc2c(c1)C(NC(=O)Nc1cccc(Cl)c1)CC(C)(C)O2` (racemic), for which the EC50 in the test on Aorta came out at 18.7 µM. Also, the residual insulin secretion at 10 µM in test [1] amounted to 11%. Moreover, the residual insulin secretion at 1 µM in test [2] stood at 86.4%.

A word on the EC50: it is the concentration at which the effect is half-maximal.
